“And” between values parts separate entries of the source, which are not always exact repeats. Equal values may be shown once. “Also recorded” adds a separate entry of the source. Read-outs that look alike come from different tables or passages of the source. Marks after values point to notes of the source that are not given here.
Tests used:
[1] = Cyclic voltammetry in acetonitrile; type: physicochemical; details: 0.10 M TBAP, irreversible reduction peak
[2] = Luminescence lifetime measurements in PBS; type: physicochemical; details: for luminescence lifetime τN2: nitrogen-saturated PBS (pH 7.4); for luminescence lifetime τ: air-equilibrated PBS, 10 μM
How it was run: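 Test compound was measured at 10 μM in PBS. Time-resolved photon counts were collected in 40 ns bins and fitted to a standard exponential decay. For deoxygenated samples, nitrogen was bubbled through the PBS solution for 20 min before measurement.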

[3] = system: HeLa cells; test: Intracellular luminescence by confocal fluorescence microscopy; type: cell-based; details: 10 μM, 2 h
How it was run: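 HeLa cells were kept in DMEM with 10% FBS at 37 °C and 5% CO2. 1 × 10^5 cells were seeded on glass-bottom dishes, and after 24 h they were exposed to the test compound (10 μM in DMEM) for 2 h. Cells were then washed with PBS and imaged in HEPES imaging buffer, pH 7.4. Confocal excitation was 405 nm with 410–550 nm emission. Corrected total cell fluorescence was averaged over at least ten cells.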

[4] = system: HeLa cells; test: Thioflavin T; type: cell-based; details: 10 μM, 30 min post-treatment
How it was run: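 About 1 × 10^5 HeLa cells were seeded on glass-bottom dishes. After 24 h they were loaded with 5 μM ThT for 2 h, washed, and given fresh medium. Test compound (10 μM) was added in imaging buffer. Confocal images were taken at 0 and 30 min (ex 405 nm, em 410–550 nm). Corrected total cell fluorescence was computed as integrated density minus cell area × mean background.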

[5] = system: HeLa cells; test: Puromycin incorporation assay; type: cell-based; details: 10 μM, 2 h, then puromycin
How it was run: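 HeLa cells were exposed for 2 h to 10 μM test compound or DMSO vehicle. Puromycin (10 μM) was then added, and cells were harvested 10 min later. Lysis was in TBS/1% Triton X-100. Samples were run on SDS-PAGE and blotted to PVDF, with blocking in 5% milk/0.1% Tween-20. Anti-puromycin was applied overnight at 4 °C, then HRP secondary 1 h at room temperature. Detection was by ECL, normalised to β-actin.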

[6] = system: CHOP; test: CHOP expression Western blot; type: cell-based; details: HeLa cells, 10 μM, 24 h
How it was run: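 HeLa cells were exposed for 24 h to 10 μM test compound or DMSO vehicle. Lysis was in TBS (pH 7.5) with 1% Triton X-100, DNase and protease inhibitors, on ice 30 min. Samples were run on SDS-PAGE and blotted to PVDF. Blocking was 5% BSA/0.1% Tween-20. Anti-CHOP was applied overnight at 4 °C, then HRP secondary 1 h at room temperature. Detection was by ECL, with β-actin as loading control.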

[7] = Biodistribution in mice; type: in vivo; details: BALB/c mice
How it was run: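 Female BALB/c mice, 6 weeks old, received a 99mTc tricarbonyl isonitrile analogue (51–104 μCi) with the Re test compound (0.2 μmol; 10 μmol/kg) together through a tail vein catheter in 10% EtOH/saline. Animals were killed at 1, 2 and 4 h, and blood (cardiac puncture), organs, muscle, femur and urine were collected. For Re, tissues were digested in nitric acid for 20 h at 25 °C and measured by ICP-OES with a 20 ppm Tb internal standard. Results were expressed as %ID/g.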

[8] = system: A2780 ovarian cancer xenografts; test: In vivo tumor growth inhibition, A2780 ovarian cancer xenografts; design: species or system NSG mice
How it was run: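 NSG mice, about 7 weeks old, received A2780 tumour fragments from propagation mice implanted subcutaneously in the left flank. Groups of at least five were treated once tumours exceeded 100 mm3. Dosing was tail-vein injection twice weekly with vehicle (20% DMSO/PBS) or 5, 10 or 20 mg/kg test compound. Body weight and caliper tumour volume were tracked blinded over 27 days. Endpoints were a dimension >30 mm or burden […]; survival was compared with vehicle.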

[9] = Maximum tolerated dose; type: in vivo; details: injections in mice
[10] = Solubility in water or PBS; type: physicochemical
[11] = system: HeLa cells; details: MTT assay; cited from earlier work
[12] = PBS pH 7.4; cited from earlier work
[13] = air-equilibrated PBS; cited from earlier work
[14] = a week in aqueous solution, even in the presence of glutathione; cited from earlier work
[15] = system: HeLa cells; test: MTT cytotoxicity assay in HeLa cells; type: cell-based; details: 48 h incubation
How it was run: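 HeLa cells were grown in DMEM with 10% FBS at 37 °C, 5% CO2. Cells were seeded at 4000/well and rested 24 h, then medium was replaced with test-compound dilutions for 48 h. Stocks were in PBS or DMSO. MTT (1 mg/mL in DMEM) was added for 4 h. Formazan was dissolved in 8:1 DMSO/pH 10 glycine buffer and read at 570 nm. Viability was normalised to untreated wells: three independent experiments, six replicates per concentration.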

[16] = Emission spectra and emission quantum yield in PBS; type: physicochemical; details: PBS pH 7.4, ≤1% DMSO, air-equilibrated; for emission quantum yield Φ: relative to quinine sulfate
How it was run: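 Spectra were taken in PBS pH 7.4 with ≤1% DMSO. Quantum yield was set relative to quinine sulfate (Φ = 0.52, 0.5 M H2SO4), cross-checked against harmaline (Φ = 0.32, 0.05 M H2SO4). Excitation was 350 nm, keeping absorbance below 0.1. At least five concentrations of sample and standard were measured. Absorbance at 350 nm was plotted against integrated emission.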

[17] = system: HeLa cells; test: Mitochondria morphology; type: cell-based; details: 10 μM, up to 30 min
How it was run: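 HeLa cells were loaded with MitoTracker Red FM and Hoechst 33342 for 30 min, then washed. At the microscope, test compound was added to 10 μM final in HEPES imaging buffer (pH 7.4). Confocal images were taken every 2 min up to 30 min: MitoTracker ex 561/em 630–700 nm, Hoechst ex 405/em 410–550 nm. Individual mitochondria were counted in ImageJ at 0, 14 and 30 min, alongside untreated cells.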

[18] = tail vein injection, 0.2 μmol Re / ~100 μCi 99mTc

Compound | Epc [1] | luminescence lifetime τN2 [2] | increase in ThT fluorescence [4] | inhibition of protein synthesis (puromycin incorporation) [5] | CHOP expression [6] | IC50 [15] | emission maximum λ [16] | emission quantum yield Φ [16] | luminescence lifetime τ [2] | other results
Cc1ccc2ccc3ccc(C)nc3c2n1.O=S(=O)([O-])C(F)(F)F.[C-]#[N+]c1ccc(C)cc1.[C-]#[O+].[C-]#[O+].[C-]#[O+].[Re+] [TRIP-1a, fac-[Re(CO)3(dmphen)(ptolICN)]OTf] | −1.25 V vs SCE | 3.5 μs | ≥ 2 fold | most efficient inhibition of protein synthesis | induce CHOP expression | – | – | – | – | intracellular localization pattern [3]: primarily localized around the nucleus in a punctate pattern; rhenium content in blood, muscle and bone ([7]; ICP-OES): below detectable levels; heart and lung accumulation [7, 18]: accumulate in the heart and lungs; kidney uptake [7, 18]: large; liver uptake [7, 18]: moderate; spleen uptake [7, 18]: taken up to a much higher extent in this organ compared to TTIP; effect on tumor growth rate ([8]; 5 mg/kg i.v. twice weekly, 20% DMSO/PBS): no effect on tumor growth rate; effect on tumor growth rate ([8]; 10 mg/kg i.v. twice weekly, 20% DMSO/PBS): no effect on tumor growth rate; effect on tumor growth ([8]; 20 mg/kg i.v. twice weekly, 20% DMSO/PBS): inhibit tumor growth; also recorded: significantly inhibits tumor growth; prolongation of survival relative to the control group ([8]; 20 mg/kg twice weekly): 150%; average tumor volume relative to the vehicle-treated group ([8]; 20 mg/kg, days 10 to 20 after beginning treatment): less than half; side effects / body weight changes ([8]; highest concentrations of TRIP-1a, tumor-bearing NSG mice): minimal body weight changes; local reaction on administration ([8]; i.v. formulation in 20% DMSO/PBS): severe local inflammation; maximum tolerated dose, no obvious sign of distress [9]: ≥ 40 mg/kg; solubility [10]: up to 2 mM; IC50 [11]: 1.4 ± 0.2 µM; emission maximum λ [12]: 505 nm; emission quantum yield Φ [12]: 3.1 ± 0.3%; luminescence lifetime τ [13]: 1.1^c μs; degradation in aqueous solution [14]: no measurable degradation
Cc1ccc(N=[C]=[Re+]2(=[C]=O)(=[C]=O)(=[C]=O)[N]3C=CC=c4ccc5c(c43)[N]2C=CC=5)cc1.O=S(=O)([O-])C(F)(F)F [TRIP-2a, fac-[Re(CO)3(phen)(ptolICN)]OTf] | −1.18 V vs SCE | 10.9 μs | – | – | – | 5.8 ± 0.5 µM | 512 nm | 5.3 ± 0.4% | 1.8 μs | –
O=S(=O)([O-])C(F)(F)F.[C-]#[N+]c1ccc(C)cc1.[C-]#[O+].[C-]#[O+].[C-]#[O+].[Re+].c1ccc(-c2ccccn2)nc1 [TRIP-3a, fac-[Re(CO)3(bpy)(ptolICN)]OTf] | −1.18 V vs SCE | 1.0 μs | – | not effective translation inhibitors | – | 27.5 ± 0.6 µM | 523 nm | 6.3 ± 0.2% | 0.7 μs | change in mitochondrial morphology (mitochondrial fission) [17]: did not give rise to any changes in mitochondrial morphology
N.N.[Cl][Pt][Cl] [cisplatin, reference compound] | – | – | – | – | – | – | – | – | – | IC50 [11]: 6.6 ± 0.7 µM
fac-[Re(CO)3(CF3bpy)(ptolICN)]OTf [TRIP-6a] | – | 0.1 μs | unable to change the ThT fluorescence levels relative to untreated cells | not effective translation inhibitors | except for the least cytotoxic compound TRIP-6a | 53 µM and 53.1 µM | 584 nm | 0.8% and 0.8 ± 0.1% | 0.1 μs | change in mitochondrial morphology (mitochondrial fission) [17]: did not give rise to any changes in mitochondrial morphology
fac-[Re(CO)3(dmbpy)(ptolICN)]OTf [TRIP-4a] | −1.30 V vs SCE | 1.3 μs | – | – | – | 7.6 ± 0.3 µM | 516 nm | 6.7 ± 0.1% | 0.8 μs | –
fac-[Re(CO)3(dmobpy)(ptolICN)]OTf [TRIP-5a] | −1.33 V vs SCE | 0.7 μs | – | – | – | 8.4 ± 1.9 µM | 525 nm | 3.9 ± 0.3% | 0.4 μs | –
fac-[Re(CO)3(tbutylbpy)(ptolICN)]OTf [TRIP-7a] | −1.30 V vs SCE | 1.6 μs | ≥ 2 fold | most efficient inhibition of protein synthesis | induce CHOP expression | 1.2 ± 0.5 µM | 518 nm | 7.7 ± 0.2% | 0.7 μs | intracellular localization pattern [3]: distributed evenly throughout the cytoplasm
